Experimental findings from ChEMBL document CHEMBL2203272, “New fluorescent bile acids: synthesis, chemical characterization, and disastereoselective uptake by Caco-2 cells of 3-deoxy 3-NBD-amino deoxycholic and ursodeoxycholic acid” (Bioorg Med Chem, 2012) are described below.

Series [1] deals with Caco-2. The series can be described thus: Cytotoxicity against human Caco2 cells assessed as cell viability at 1 to 100 uM up to 100 mins by MTT assay. The class given is cell-based. To be noted: caco-2, 100 min. Put shortly: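 Caco-2 monolayers exposed to 1–100 μM for up to 100 min; viability by MTT assay.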
Series [2] in a line: Stability of the compound in MeCN/phosphate buffer assessed as compound remaining at pH 7.4 measured for 24 hrs by HPLC analysis. The class given is physicochemical. The following applies: pH 7.4, 24 h. Summed up: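 Solution at 0.01 mg/ml (stock) in 2% MeCN/phosphate buffer pH 7.4, held at 37°C for 24 h and injected hourly. Analysed by C18 reversed-phase HPLC with MeCN/pH 2.5 phosphate buffer gradient, 1.0 ml/min, column 37°C, detection 346 nm; remaining compound followed by peak area.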

Series [3] in a line: Cytotoxicity against human SKGT4 cells assessed as cell viability at 1 to 100 uM up to 24 hrs by MTT assay. In kind it is cell-based. To be noted: skgt4, 24 h. Summed up:
(§1)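 HUH-7 and SKGT-4 cells exposed up to 100 μM for up to 24 h; viability by MTT assay.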

Series [4] deals with Caco-2. The series can be described thus: Cellular uptake in human Caco2 cells at 10 uM at 4 degC by fluorescence assay. In kind it is ADME, cell-based. To be noted: caco-2, 10 µM, TDE = time-dependent effect. Put shortly:
(§2)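 21-d polarised Caco-2 monolayers incubated with 10 μM in KRB (pH 7.4, 0.1% DMSO) at 37°C or 4°C. Sampled at 5, 10, 15, 30, 45, 60 and 90 min. Cells washed twice with ice-cold KRB and lysed in 1% Triton X-100. Lysate fluorescence read at ex 485/em 520 nm and normalised to BCA protein; mean ± SD, n = 3.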

Series [5] deals with Caco-2. The series is described as follows: Cellular uptake in human Caco2 cells at 10 uM at 37 degC by fluorescence assay. In kind it is ADME, cell-based. The following applies: caco-2, 10 µM, TDE = time-dependent effect. Summed up: as §2
A further series deals with Huh-7. The series is described as follows: Cytotoxicity against human HuH7 cells assessed as cell viability at 1 to 100 uM up to 24 hrs by MTT assay. The following applies: huh-7, 24 h. The class given is cell-based. Put shortly:
as §1

Series [6] concerns Caco-2. The series can be described thus: Cellular uptake in human Caco2 cells assessed as uptake rate measured per mg of protein at 1 to 100 uM at 4 to 37 degC after 20 mins by Eadie-Hofstee plot method. The class given is ADME, cell-based. To be noted: caco-2, 20 min. Summed up:
(§3)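 Caco-2 monolayers grown 21 d, exposed to 1–100 μM in bicarbonated Krebs-Ringer buffer (HEPES, pH 7.4, 0.1% DMSO) for 20 min at 37°C and 4°C. Washed twice with ice-cold KRB, lysed in 1% Triton X-100, fluorescence read at ex 485/em 520 nm and normalised to BCA protein. Active uptake = 37°C minus 4°C. Km/Vmax from Michaelis-Menten non-linear least squares fit, Eadie-Hofstee plot; n = 3.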

Series [7] in a line: Cellular uptake in human Caco2 cells assessed as uptake rate at 1 to 100 uM at 4 to 37 degC after 20 mins by Eadie-Hofstee plot method. The class given is ADME, cell-based. The following applies: Caco-2 cells. Put shortly:
as §3

Series [8] has as its system Caco-2. The series can be described thus: Cellular uptake in human Caco2 cells at 4 to 37 degC after 20 mins by fluorescence assay. The class given is ADME, cell-based. The following applies: caco-2, 20 min. Put shortly:
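Uptake into 21-d Caco-2 monolayers over 20 min at 37°C and 4°C, in KRB pH 7.4 with 0.1% DMSO. Monolayers washed with ice-cold KRB and solubilised in 1% Triton X-100. Fluorescence read at ex 485/em 520 nm with BCA protein normalisation. Active part taken as the 37°C minus 4°C difference; n = 3.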

Series [9] relates to Caco-2. The series is described as follows: Cellular uptake in human Caco2 cells at 10 uM at 4 to 37 degC after 90 mins by fluorescence assay. In kind it is ADME, cell-based. The following applies: caco-2, 1.5 h. Summed up:
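Caco-2 grown 21 d on 24-well plates as polarised monolayers; compound at 10 μM in bicarbonated Krebs-Ringer buffer (HEPES, pH 7.4) with 0.1% DMSO, at 37°C or 4°C, sampled 5–90 min. Washed twice with ice-cold KRB, lysed in 1% Triton X-100, lysate fluorescence read at ex 485/em 520 nm, normalised to BCA protein. Active uptake = 37°C minus 4°C; mean ± SD, n = 3.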

Turning to `C[C@H](CCC(=O)O)[C@H]1CC[C@H]2[C@@H]3[C@@H](O)C[C@@H]4C[C@@H](Nc5ccc([N+](=O)[O-])c6nonc56)CC[C@]4(C)[C@H]3CC[C@]12C`, the Activity result (in the series on Caco-2 [1]; in series [3]; with Huh-7) was “Non-toxic” in each case. The Stability result in series [2] is given as “Stable”. The Drug uptake entry in the series on Caco-2 [4] and with Caco-2 [5] was “tde” each time.

For `C[C@H](CCC(=O)O)[C@H]1CC[C@H]2[C@@H]3CC[C@@H]4C[C@H](Nc5ccc([N+](=O)[O-])c6nonc56)CC[C@]4(C)[C@H]3C[C@H](O)[C@]12C`, the Activity result (in the series on Caco-2 [1]; in series [3]; with Huh-7) was “Non-toxic” each time. Moreover, the Vmax with Caco-2 [6] is 1.8 nmol/min/mg. In addition, the Km at 20 min, up to 100 µM in [7] turned out to be 28.2 µM. Moreover, the Drug uptake result in the series on Caco-2 [8] is “Dose-dependent effect”; in the series with Caco-2 [4], “tde”; in the series with Caco-2 [5], “tde”.

Turning to `O=[N+]([O-])c1ccc(NC2CCCCC2)c2nonc12`, the Drug uptake entry with Caco-2 [8] is “Dose-dependent effect”; in the series on Caco-2 [9], “Active”.
